Values after ≈ are worked out from the molar mass of the structure shown.
How the values were obtained:
Plasma [1] = assay: Cmax in healthy human plasma assessed as metabolite BAY 78-1789 Cmax at 80 mg, po administered as four 20 mg immediate release tablets daily for 3 days during 10 hrs overnight fasting state measured after 1 day; type: ADME, organism-based; design: dose 80 mg, route oral; conditions: in vivo, 24 h
Method in brief: (§1)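 Healthy Caucasian males took tablets once daily for 3 days with 240 ml water after a 10-h fast. Heparinised blood was drawn predose and at 0.25–14 h after the first and last doses. Plasma parent drug and metabolites M1–M3 were measured by LC/MS-MS (MRM, deuterated internal standard). Noncompartmental analysis gave Cmax observed, t1/2 = 0.693/kel and MRT = AUMC/AUC. Values are geometric means.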

Plasma [2] = assay: Cmax in healthy human plasma assessed as metabolite BAY 78-1789 Cmax at 80 mg, po administered as four 20 mg immediate release tablets daily for 3 days during 10 hrs overnight fasting state measured after 3 day; type: ADME, organism-based; design: dose 80 mg, route oral; conditions: in vivo, 72 h; method in brief: as §1
Plasma [3] = assay: AUC in healthy human plasma assessed as metabolite BAY 78-1789 AUC at 80 mg, po administered as four 20 mg immediate release tablets daily for 3 days during 10 hrs overnight fasting state measured after 1 day; type: ADME, organism-based; design: dose 80 mg, time < 10 hr, route oral; conditions: in vivo
Method in brief: (§2)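 Healthy Caucasian male volunteers took 40 mg (two 20-mg IR tablets) or 80 mg (four tablets) orally once daily for 3 days, with 240 ml water after a 10-h fast. Plasma was sampled predose to 14 h after the first and last doses. M1/M2/M3 were quantified by LC/MS-MS MRM against a D4-labelled internal standard. Cmax was read from observed data and AUC by log-linear trapezoidal rule, noncompartmental, geometric means.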

Plasma [4] = assay: AUC in healthy human plasma assessed as metabolite BAY 78-1789 AUC at 80 mg, po administered as four 20 mg immediate release tablets daily for 3 days during 10 hrs overnight fasting state measured after 3 day; type: ADME, organism-based; design: dose 80 mg, time < 10 hr, route oral; conditions: in vivo; method in brief: as §2
Plasma [5] = assay: Tmax in healthy human plasma assessed as metabolite BAY 78-1789 Tmax at 80 mg, po administered as four 20 mg immediate release tablets daily for 3 days during 10 hrs overnight fasting state measured after 1 day; type: ADME, organism-based; conditions: in vivo, 24 h
Method in brief: (§3)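 Healthy Caucasian men (8 active, 4 placebo per dose) dosed with tablets daily for 3 days after 10-h fast. Lithium-heparin plasma sampled predose and 0.25–14 h after day-1 and day-3 doses, stored frozen. Parent and M1–M3 quantified by LC/MS-MS in positive-ion MRM. Tmax taken directly from observed individual data.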

Plasma [6] = assay: Tmax in healthy human plasma assessed as metabolite BAY 78-1789 Tmax at 80 mg, po administered as four 20 mg immediate release tablets daily for 3 days during 10 hrs overnight fasting state measured after 3 day; type: ADME, organism-based; conditions: in vivo, 72 h; method in brief: as §3
Plasma [7] = assay: Half life in healthy human plasma assessed as metabolite BAY 78-1789 Half life at 80 mg, po administered as four 20 mg immediate release tablets daily for 3 days during 10 hrs overnight fasting state measured after 1 day; type: ADME, organism-based; conditions: in vivo; method in brief: as §1
Plasma [8] = assay: Half life in healthy human plasma assessed as metabolite BAY 78-1789 Half life at 80 mg, po administered as four 20 mg immediate release tablets daily for 3 days during 10 hrs overnight fasting state measured after 3 day; type: ADME, organism-based; conditions: in vivo, 72 h; method in brief: as §1
Plasma [9] = assay: Cmax in healthy human plasma assessed as metabolite BAY 78-1789 Cmax at 80 mg, po administered as single ascending doses during 10 hrs overnight fasting state; type: ADME, organism-based; design: dose 80 mg, route oral; conditions: in vivo
Method in brief: (§4)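 Healthy Caucasian male volunteers, single oral dose with 240 ml water after a 10-h overnight fast. Heparinised venous blood was drawn predose and at 0.25–14 h. Plasma was stored frozen. Parent drug and metabolites M1–M3 were measured by LC/MS-MS (MRM, deuterated internal standard). Noncompartmental analysis gave Cmax observed, t1/2 = 0.693/kel (terminal regression) and MRT = AUMC/AUC. Values are geometric means.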

Plasma [10] = assay: AUC (0 to infinity) in healthy human plasma assessed as metabolite BAY 78-1789 AUC (0 to infinity) at 80 mg, po administered as single ascending doses during 10 hrs overnight fasting state; type: ADME, organism-based; design: dose 80 mg, time infinity, route oral; conditions: in vivo
Method in brief: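 Healthy Caucasian male volunteers, single oral dose of 80 mg as four 20-mg immediate-release tablets, taken with 240 ml water after a 10-h overnight fast. Lithium-heparin venous blood was drawn predose and at 0.25–14 h, and plasma was stored frozen. Metabolites M1/M2/M3 were measured by LC/MS-MS (positive-ion MRM, deuterated internal standard). Noncompartmental analysis, AUC by log-linear trapezoidal rule extrapolated to infinity (Clast/kel), geometric means.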

Plasma [11] = assay: Half-life in healthy human plasma assessed as metabolite BAY 78-1789 half-life at 80 mg, po administered as single ascending doses during 10 hrs overnight fasting state; type: ADME, organism-based; conditions: in vivo; method in brief: as §4
Plasma [12] = assay: Ratio of AUC (0 to infinity) for metabolite BAY 78-1789 to AUC (0 to infinity) for compound in healthy human plasma at 40 mg, po administered as single dose for 3 days measured after 1 day; type: ADME, organism-based; conditions: in vivo, 24 h
Method in brief: (§5)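 Healthy Caucasian men (8 active, 4 placebo per dose) dosed with tablets daily for 3 days after 10-h fast. Plasma sampled 0.25–14 h after first and last doses. Parent and metabolites M1–M3 measured by LC/MS-MS (200 µl plasma). Metabolic ratio is metabolite AUC0-∞ divided by parent AUC0-∞ (log-linear trapezoidal, extrapolated by last concentration/kel). First vs third dose compared by paired t test.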

Plasma [13] = assay: Ratio of AUC (0 to infinity) for metabolite BAY 78-1789 to AUC (0 to infinity) for compound in healthy human plasma at 40 mg, po administered as single dose for 3 days measured after 3 days; type: ADME, organism-based; conditions: in vivo, 72 h; method in brief: as §5
Plasma [14] = assay: Ratio of AUC (0 to infinity) for metabolite BAY 78-1789 to AUC (0 to infinity) for compound in healthy human plasma at 80 mg, po administered as single dose for 3 days measured after 1 day; type: ADME, organism-based; conditions: in vivo, 24 h; method in brief: as §5
Plasma [15] = assay: Ratio of AUC (0 to infinity) for metabolite BAY 78-1789 to AUC (0 to infinity) for compound in healthy human plasma at 80 mg, po administered as single dose for 3 days measured after 3 days; type: ADME, organism-based; conditions: in vivo, 72 h; method in brief: as §5
Plasmodium falciparum = assay: Antimalarial activity against Plasmodium falciparum K1 in human plasma assessed as inhibition of hypoxanthine uptake by intraerythrocytic malaria parasites by hypoxanthine incorporation assay; type: functional, organism-based
Method in brief: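 K1 or TM90-C2A parasites were sorbitol-synchronized and cultured in RPMI 1640. Drug was diluted in drug-free human serum (0.04–40 ng/ml) or subject plasma was diluted twofold (8–8,192). Parasites were added at 2% hematocrit, 1% parasitemia (>95% rings), and [3H]hypoxanthine uptake was measured over 48 h. IC50 or ID50 came from concentration or dilution-response curves. Equivalent concentration = ID50 × IC50.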

Plasma [16] = assay: Cmax in healthy human plasma assessed as metabolite BAY 78-1789 Cmax at 40 mg, po administered as two 20 mg immediate release tablets daily for 3 days during 10 hrs overnight fasting state measured after 1 day; type: ADME, organism-based; design: dose 40 mg, route oral; conditions: in vivo, 24 h; method in brief: as §1
Plasma [17] = assay: Cmax in healthy human plasma assessed as metabolite BAY 78-1789 Cmax at 40 mg, po administered as two 20 mg immediate release tablets daily for 3 days during 10 hrs overnight fasting state measured after 3 day; type: ADME, organism-based; design: dose 40 mg, route oral; conditions: in vivo, 72 h; method in brief: as §1
Plasma [18] = assay: AUC in healthy human plasma assessed as metabolite BAY 78-1789 AUC at 40 mg, po administered as two 20 mg immediate release tablets daily for 3 days during 10 hrs overnight fasting state measured after 1 day; type: ADME, organism-based; design: time < 10 hr, dose 40 mg, route oral; conditions: in vivo; method in brief: as §2
Plasma [19] = assay: AUC in healthy human plasma assessed as metabolite BAY 78-1789 AUC at 40 mg, po administered as two 20 mg immediate release tablets daily for 3 days during 10 hrs overnight fasting state measured after 3 day; type: ADME, organism-based; design: time < 10 hr, dose 40 mg, route oral; conditions: in vivo; method in brief: as §2
Plasma [20] = assay: Tmax in healthy human plasma assessed as metabolite BAY 78-1789 Tmax at 40 mg, po administered as two 20 mg immediate release tablets daily for 3 days during 10 hrs overnight fasting state measured after 1 day; type: ADME, organism-based; conditions: in vivo, 24 h; method in brief: as §3
Plasma [21] = assay: Tmax in healthy human plasma assessed as metabolite BAY 78-1789 Tmax at 40 mg, po administered as two 20 mg immediate release tablets daily for 3 days during 10 hrs overnight fasting state measured after 3 day; type: ADME, organism-based; conditions: in vivo, 72 h; method in brief: as §3
Plasma [22] = assay: Half life in healthy human plasma assessed as metabolite BAY 78-1789 Half life at 40 mg, po administered as two 20 mg immediate release tablets daily for 3 days during 10 hrs overnight fasting state measured after 1 day; type: ADME, organism-based; conditions: in vivo, 24 h; method in brief: as §1
Plasma [23] = assay: Half life in healthy human plasma assessed as metabolite BAY 78-1789 Half life at 40 mg, po administered as two 20 mg immediate release tablets daily for 3 days during 10 hrs overnight fasting state measured after 3 day; type: ADME, organism-based; conditions: in vivo, 72 h; method in brief: as §1

`C[C@@H]1[C@H](O)C[C@H]2[C@@H](C)[C@H](N3CCS(=O)(=O)CC3)O[C@@H]3O[C@]4(C)CC[C@@H]1[C@]32OO4` gave a Cmax (Plasma [1]) of 51.9 ng/mL, a Cmax (Plasma [2]) of 38.2 ng/mL and an AUC (Plasma [3]) of 213.1 ng·h/mL. For the same molecule, the AUC (Plasma [4]) was 165.1 ng·h/mL, the Tmax (Plasma [5]) was 2 h and the Tmax (Plasma [6]) was 2.5 h. For the same molecule, the t1/2 (Plasma [7]) was 1.83 h, the t1/2 (Plasma [8]) was 1.86 h and the Cmax (Plasma [9]) was 74.3 ng/mL. The AUC (Plasma [10]) was 294.8 ng·h/mL, the t1/2 (Plasma [11]) was 1.59 h and the Ratio (Plasma [12]) was 0.54. It also gave a Ratio (Plasma [13]) of 0.47, a Ratio (Plasma [14]) of 0.65 and a Ratio (Plasma [15]) of 0.52. For the same molecule, the IC50 (Plasmodium falciparum) was 2.3 ng/mL (≈ 5.51 nM), the Cmax (Plasma [16]) was 27.8 ng/mL and the Cmax (Plasma [17]) was 22.5 ng/mL. The AUC (Plasma [18]) was 95.9 ng·h/mL, the AUC (Plasma [19]) was 84.9 ng·h/mL and the Tmax (Plasma [20]) was 2 h. For the same molecule, the Tmax (Plasma [21]) was 2.5 h, the t1/2 (Plasma [22]) was 1.52 h and the t1/2 (Plasma [23]) was 1.69 h.
